# Experimental data reported in ChEMBL document CHEMBL4689842, “EUbOPEN Chemogenomics Library wave 1” (2021).
# Several values for one entry are separate records, joined by “and”; a condition that tells them apart may be missing. Identical values can stand only once.
# Tests used:
# Format in all cases: toxicity, cell-based
# HEK-293T [1] = assay: Incucyte cell viability with HEK293T; settings: human, 10 µM, compound concentration 10 uM; also: filed as whole numbers so only -1 and 0 and 1 occur
# Fibroblast = assay: Multiplex assay against human fibroblast; settings: 10 µM, compound concentration 10 uM
# Procedure, shortened: (§1)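 Cells were classed with CellPathfinder machine-learning gating, first as Hoechst high-intensity objects or normal cells, then (normal cells) as healthy, pyknosed or fragmented nuclei, and finally (pyknosed cells) as mitotic or apoptotic. Staining of live cells at seeding used Hoechst33342, BioTracker Green Microtubule Cytoskeleton Dye, MitoTracker Red and Annexin V Alexa Fluor 680, with imaging on a CQ1 microscope at 37°C and 5% CO2 after compound addition. Tubulin, mitochondrial-mass and membrane-permeability phenotypes are per cents of healthy-nucleus cells.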
# HEK-293T [2] = assay: Multiplex assay against HEK293T; settings: human, 10 µM, compound concentration 10 uM; procedure, shortened: as §1;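 as to Population Tubulin-Different-Phenotype (%): share of the cells with healthy nuclei that show this phenotype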
structure (smiles),measurement,setting,value
Cc1c(Oc2ccc(F)cc2)c(OC(C)C)nn1-c1ccc(C2CC2)cn1 [IPP/CNRS-A019],Growth Rate,"HEK-293T [1]; 0 h, replicate number 1, timepoint 0 hours",0
same,Growth Rate,"HEK-293T [1]; 0 h, replicate number 2, timepoint 0 hours",1
same,Growth Rate,"HEK-293T [1]; 24 h, replicate number 2, timepoint 24 hours",1
same,Population Apoptotic (%),"Fibroblast; 12 h, replicate 1",78% and 77%
same,Population Fragmented Nuclei (%),"Fibroblast; 12 h, replicate 1",26% and 22%
same,Population Healthy Nuclei (%),"Fibroblast; 12 h, replicate 1",58% and 60%
same,Population Hoechst High Intensity Objects (%),"Fibroblast; 12 h, replicate 1",12% and 13%
same,Population Membrane Permeable-Phenotype (%),"Fibroblast; 12 h, replicate 1",5%
same,Population Mitochondria Different-Phenotype (%),"Fibroblast; 12 h, replicate 1",3% and 6%
same,Population Mitotic Cells (%),"Fibroblast; 12 h, replicate 1",21% and 22%
same,Population Normal (%),"Fibroblast; 12 h, replicate 1",87% and 86%
same,Population Pyknosed Nuclei (%),"Fibroblast; 12 h, replicate 1",15% and 18%
same,Population Tubulin-Different-Phenotype (%),"Fibroblast; 12 h, replicate 1",9% and 4%
same,Total Cell Count,"Fibroblast; 12 h, replicate 1",308 and 230
same,Population Fragmented Nuclei (%),"Fibroblast; 12 h, replicate 2",33% and 67%
same,Population Healthy Nuclei (%),"Fibroblast; 12 h, replicate 2",49% and 28%
same,Population Hoechst High Intensity Objects (%),"Fibroblast; 12 h, replicate 2",38% and 40%
same,Population Mitochondria Different-Phenotype (%),"Fibroblast; 12 h, replicate 2",19% and 42%
same,Population Normal (%),"Fibroblast; 12 h, replicate 2",61% and 59%
same,Total Cell Count,"Fibroblast; 12 h, replicate 2",103 and 83
same,Population Apoptotic (%),"Fibroblast; 24 h, replicate 1",69% and 48%
same,Population Fragmented Nuclei (%),"Fibroblast; 24 h, replicate 1",22% and 21%
same,Population Healthy Nuclei (%),"Fibroblast; 24 h, replicate 1",62% and 63%
same,Population Hoechst High Intensity Objects (%),"Fibroblast; 24 h, replicate 1",16% and 19%
same,Population Membrane Permeable-Phenotype (%),"Fibroblast; 24 h, replicate 1",5% and 4%
same,Population Mitochondria Different-Phenotype (%),"Fibroblast; 24 h, replicate 1",7%
same,Population Mitotic Cells (%),"Fibroblast; 24 h, replicate 1",30% and 51%
same,Population Normal (%),"Fibroblast; 24 h, replicate 1",83% and 80%
same,Population Pyknosed Nuclei (%),"Fibroblast; 24 h, replicate 1",14% and 15%
same,Population Tubulin-Different-Phenotype (%),"Fibroblast; 24 h, replicate 1",9% and 4%
same,Total Cell Count,"Fibroblast; 24 h, replicate 1",321 and 238
same,Population Fragmented Nuclei (%),"Fibroblast; 24 h, replicate 2",44% and 63%
same,Population Healthy Nuclei (%),"Fibroblast; 24 h, replicate 2",46% and 34%
same,Population Hoechst High Intensity Objects (%),"Fibroblast; 24 h, replicate 2",38%
same,Population Membrane Permeable-Phenotype (%),"Fibroblast; 24 h, replicate 2",10% and 0%
same,Population Normal (%),"Fibroblast; 24 h, replicate 2",61%
same,Total Cell Count,"Fibroblast; 24 h, replicate 2",103 and 84
same,Population Apoptotic (%),"HEK-293T [2]; 12 h, replicate 1",12% and 19%
same,Population Fragmented Nuclei (%),"HEK-293T [2]; 12 h, replicate 1",13% and 11%
same,Population Healthy Nuclei (%),"HEK-293T [2]; 12 h, replicate 1",69% and 68%
same,Population Hoechst High Intensity Objects (%),"HEK-293T [2]; 12 h, replicate 1",8% and 10%
same,Population Membrane Permeable-Phenotype (%),"HEK-293T [2]; 12 h, replicate 1",5% and 3%
same,Population Mitochondria Different-Phenotype (%),"HEK-293T [2]; 12 h, replicate 1",7% and 5%
same,Population Mitotic Cells (%),"HEK-293T [2]; 12 h, replicate 1",87% and 80%
same,Population Normal (%),"HEK-293T [2]; 12 h, replicate 1",91% and 89%
same,Population Pyknosed Nuclei (%),"HEK-293T [2]; 12 h, replicate 1",17% and 19%
same,Population Tubulin-Different-Phenotype (%),"HEK-293T [2]; 12 h, replicate 1",7% and 3%
same,Total Cell Count,"HEK-293T [2]; 12 h, replicate 1",607 and 515
same,Population Apoptotic (%),"HEK-293T [2]; 12 h, replicate 2",15% and 18%
same,Population Fragmented Nuclei (%),"HEK-293T [2]; 12 h, replicate 2",7% and 9%
same,Population Healthy Nuclei (%),"HEK-293T [2]; 12 h, replicate 2",89% and 86%
same,Population Hoechst High Intensity Objects (%),"HEK-293T [2]; 12 h, replicate 2",2% and 1%
same,Population Membrane Permeable-Phenotype (%),"HEK-293T [2]; 12 h, replicate 2",4% and 1%
same,Population Mitochondria Different-Phenotype (%),"HEK-293T [2]; 12 h, replicate 2",17%
same,Population Mitotic Cells (%),"HEK-293T [2]; 12 h, replicate 2",84% and 81%
same,Population Normal (%),"HEK-293T [2]; 12 h, replicate 2",97% and 98%
same,Population Pyknosed Nuclei (%),"HEK-293T [2]; 12 h, replicate 2",2% and 3%
same,Total Cell Count,"HEK-293T [2]; 12 h, replicate 2",1658 and 1670
same,Population Apoptotic (%),"HEK-293T [2]; 24 h, replicate 1",28% and 16%
same,Population Fragmented Nuclei (%),"HEK-293T [2]; 24 h, replicate 1",12% and 14%
same,Population Healthy Nuclei (%),"HEK-293T [2]; 24 h, replicate 1",77%
same,Population Hoechst High Intensity Objects (%),"HEK-293T [2]; 24 h, replicate 1",6%
same,Population Membrane Permeable-Phenotype (%),"HEK-293T [2]; 24 h, replicate 1",10%
same,Population Mitochondria Different-Phenotype (%),"HEK-293T [2]; 24 h, replicate 1",4% and 8%
same,Population Mitotic Cells (%),"HEK-293T [2]; 24 h, replicate 1",71% and 83%
same,Population Normal (%),"HEK-293T [2]; 24 h, replicate 1",93%
same,Population Pyknosed Nuclei (%),"HEK-293T [2]; 24 h, replicate 1",10% and 7%
same,Population Tubulin-Different-Phenotype (%),"HEK-293T [2]; 24 h, replicate 1",6% and 9%
same,Total Cell Count,"HEK-293T [2]; 24 h, replicate 1",595 and 667
